Assay results from ChEMBL document CHEMBL1141286, “Benzochromenones from the marine crinoid Comantheria rotula inhibit hypoxia-inducible factor-1 (HIF-1) in cell-based reporter assays and differentially suppress the growth of certain tumor cell lines” (J Nat Prod, 2007).
Active and inactive are the calls of the source. The rule behind the calls is not given here.

Columns and labels:
MDA-MB-231 = assay: Growth inhibition of human MDA-MB-231 cells; assay type: functional
NCI-H23 = assay: Growth inhibition of human NCI-H23 cells; assay type: functional
EKVX = assay: Growth inhibition of human EKVX cells; assay type: functional
MCF7 = assay: Growth inhibition of human MCF7 cells; assay type: functional
CAKI-1 = assay: Growth inhibition of human CAKI1 cells; assay type: functional
SF-539 = assay: Growth inhibition of human SF539 cells; assay type: functional
KM12 = assay: Growth inhibition of human KM12 cells; assay type: functional
HOP-62 = assay: Growth inhibition of human HOP62 cells; assay type: functional
NCI-H460 = assay: Growth inhibition of human NCI-H460 cells; assay type: functional
ACHN = assay: Growth inhibition of human ACHN cells; assay type: functional
[1] = DPPH radical scavenging activity relative to Trolox; assay type: functional; set-up: concentration or dose not given beside the values
In short: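 Compounds were made up as DMSO stocks and diluted in isopropanol to a final 10 μM. Each was mixed with DPPH in isopropanol at 10 μM or 30 μM DPPH, and absorbance was read at 515 nm. Scavenging was calculated as [1 − OD515(compound)/OD515(control)] × 100, then expressed as a percentage of Trolox activity. One experiment was run in triplicate.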

RXF 393 = assay: Growth inhibition of human RXF393 cells; assay type: functional
NCI/ADR-RES = assay: Growth inhibition of human NCI/ADR-RES cells; assay type: functional
SNB-19 = assay: Growth inhibition of human SNB19 cells; assay type: functional
UO-31 = assay: Growth inhibition of human UO31 cells; assay type: functional
OVCAR-8 = assay: Growth inhibition of human OVACAR8 cells; assay type: functional
T47D [2] = assay: Growth inhibition of human T47D cells; assay type: functional
U-251 = assay: Growth inhibition of human U251 cells; assay type: functional
SR = assay: Growth inhibition of human SR cells; assay type: functional
T47D [3] = assay: Inhibition of 1,10-phenanthroline-induced VEGF protein secretion in human T47D cells at 10 uM after 16 hrs by ELISA; assay type: functional, cell-based
In short: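 T47D cells stimulated with 1,10-phenanthroline, compound at 10 μM; secreted VEGF in conditioned media by ELISA, normalized to cell-lysate protein.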

K562 = assay: Growth inhibition of human K562 cells; assay type: functional
MDA-MB-435 = assay: Growth inhibition of human MDA-MB-435 cells; assay type: functional
UACC-62 = assay: Growth inhibition of human UACC62 cells; assay type: functional
SF-268 = assay: Growth inhibition of human SF268 cells; assay type: functional
HCC 2998 = assay: Growth inhibition of human HCC2998 cells; assay type: functional
Malme-3M = assay: Growth inhibition of human MALME-3M cells; assay type: functional
SF-295 = assay: Growth inhibition of human SF295 cells; assay type: functional
OVCAR-5 = assay: Growth inhibition of human OVACAR5 cells; assay type: functional
LOX IMVI = assay: Growth inhibition of human LOXIMVI cells; assay type: functional
PC-3 = assay: Growth inhibition of human PC3 cells; assay type: functional
NCI-H322M = assay: Growth inhibition of human NCI-H322M cells; assay type: functional
BT-549 = assay: Growth inhibition of human BT549 cells; assay type: functional
SK-OV-3 = assay: Growth inhibition of human SK-OV3 cells; assay type: functional
NCI-H226 = assay: Growth inhibition of human NCI-H226 cells; assay type: functional
HCT-116 = assay: Growth inhibition of human HCT116 cells; assay type: functional
[4] = Inhibition of 1,10-phenanthroline-induced HIF1 activation in T47D cells by TK-luciferase assay; assay type: cell-based; conditions: Homo sapiens
In short: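 HIF-1 reporter (pHRE-TK-Luc) assays in transfected PC-3 or T47D cells; HIF-1 induced by hypoxia or by the hypoxia mimetic 1,10-phenanthroline (10 μM); compounds at half-log concentrations; luciferase activity measured; IC50 from experiments in triplicate.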

DU-145 = assay: Growth inhibition of human DU145 cells; assay type: functional
A549 = assay: Growth inhibition of human A549 cells; assay type: functional
M14 = assay: Growth inhibition of human M14 cells; assay type: functional
[5] = read-out: Log LC50 (the source's name) (converted)

In the case of COc1cc(O)cc2cc3oc(C)cc(=O)c3c(OC)c12 [COMANTHERIN], the GI50 (MDA-MB-231) is reported as over 100 µM, the LC50 (MDA-MB-231) is reported as over 100 µM and the TGI (MDA-MB-231; read-out: Log TGI (converted)) is reported as over 100 µM. The GI50 (NCI-H23) was over 100 µM, the CC50 (NCI-H23; [5]) was over 100 µM and the TGI (NCI-H23; read-out: Log TGI (converted)) was over 100 µM. It also gave a GI50 (EKVX) of over 100 µM, a CC50 (EKVX; [5]) of over 100 µM and a TGI (EKVX; read-out: Log TGI (converted)) of over 100 µM. It also gave a GI50 (MCF7) of over 100 µM, an LC50 (MCF7) of over 100 µM and a TGI (MCF7; read-out: Log TGI (converted)) of over 100 µM. It also gave a GI50 (CAKI-1) of over 100 µM, an LC50 (CAKI-1) of over 100 µM and a TGI (CAKI-1; read-out: Log TGI (converted)) of over 100 µM. It also gave a GI50 (SF-539) of over 100 µM, an LC50 (SF-539) of over 100 µM and a TGI (SF-539; read-out: Log TGI (converted)) of over 100 µM. The GI50 (KM12) was over 100 µM, the CC50 (KM12; [5]) was over 100 µM and the TGI (KM12; read-out: Log TGI (converted)) was over 100 µM. For the same molecule, the GI50 (HOP-62) was over 100 µM, the CC50 (HOP-62; [5]) was over 100 µM and the TGI (HOP-62; read-out: Log TGI (converted)) was over 100 µM. For the same molecule, the GI50 (NCI-H460) was over 100 µM, the CC50 (NCI-H460; [5]) was over 100 µM and the TGI (NCI-H460; read-out: Log TGI (converted)) was over 100 µM. For the same molecule, the GI50 (ACHN) was over 100 µM, the CC50 (ACHN; [5]) was over 100 µM and the TGI (ACHN; read-out: Log TGI (converted)) was over 100 µM. For the same molecule, the Activity [1] was 40%, the GI50 (RXF 393) was over 100 µM and the LC50 (RXF 393) was over 100 µM. It also gave a TGI (RXF 393; read-out: Log TGI (converted)) of over 100 µM, a GI50 (NCI/ADR-RES) of over 100 µM and an LC50 (concentration killing 50% of cells) (NCI/ADR-RES) of over 100 µM. The TGI (NCI/ADR-RES; read-out: Log TGI (converted)) was over 100 µM, the GI50 (SNB-19) was over 100 µM and the LC50 (SNB-19) was over 100 µM. The TGI (SNB-19; read-out: Log TGI (converted)) was over 100 µM, the GI50 (UO-31) was over 100 µM and the LC50 (UO-31) was over 100 µM. For the same molecule, the TGI (UO-31; read-out: Log TGI (converted)) was over 100 µM, the GI50 (OVCAR-8) was over 100 µM and the LC50 (OVCAR-8) was over 100 µM. For the same molecule, the TGI (OVCAR-8; read-out: Log TGI (converted)) was over 100 µM, the GI50 (T47D [2]) was 81.3 µM and the LC50 (T47D [2]) was over 100 µM. The TGI (T47D [2]; read-out: Log TGI (converted)) was over 100 µM, the GI50 (U-251) was 100 µM and the LC50 (U-251) was over 100 µM. For the same molecule, the TGI (U-251; read-out: Log TGI (converted)) was over 100 µM, the GI50 (SR) was 97.7 µM and the CC50 (SR; [5]) was over 100 µM. The TGI (SR; read-out: Log TGI (converted)) was over 100 µM, the Activity (T47D [3]) was “inactive” and the GI50 (K562) was 47.9 µM. For the same molecule, the CC50 (K562; [5]) was over 100 µM, the TGI (K562; read-out: Log TGI (converted)) was over 100 µM and the GI50 (MDA-MB-435) was over 100 µM. The LC50 (MDA-MB-435) was over 100 µM, the TGI (MDA-MB-435; read-out: Log TGI (converted)) was over 100 µM and the GI50 (UACC-62) was over 100 µM. The LC50 (lethal concentration, 50% cell kill) (UACC-62) was over 100 µM, the TGI (UACC-62; read-out: Log TGI (converted)) was over 100 µM and the GI50 (SF-268) was 85.1 µM. It also gave an LC50 (SF-268) of over 100 µM, a TGI (SF-268; read-out: Log TGI (converted)) of over 100 µM and a GI50 (HCC 2998) of over 100 µM. The CC50 (HCC 2998; [5]) was over 100 µM, the TGI (HCC 2998; read-out: Log TGI (converted)) was over 100 µM and the GI50 (Malme-3M) was over 100 µM. For the same molecule, the CC50 (Malme-3M; [5]) was over 100 µM, the TGI (Malme-3M; read-out: Log TGI (converted)) was over 100 µM and the GI50 (SF-295) was over 100 µM. The LC50 (SF-295) was over 100 µM, the TGI (SF-295; read-out: Log TGI (converted)) was over 100 µM and the GI50 (OVCAR-5) was over 100 µM. The LC50 (OVCAR-5) was over 100 µM, the TGI (OVCAR-5; read-out: Log TGI (converted)) was over 100 µM and the GI50 (LOX IMVI) was over 100 µM. The LC50 (LOX IMVI) was over 100 µM, the TGI (LOX IMVI; read-out: Log TGI (converted)) was over 100 µM and the GI50 (PC-3) was 85.1 µM. For the same molecule, the LC50 (PC-3) was over 100 µM, the TGI (PC-3; read-out: Log TGI (converted)) was over 100 µM and the GI50 (NCI-H322M) was over 100 µM. The CC50 (NCI-H322M; [5]) was over 100 µM, the TGI (NCI-H322M; read-out: Log TGI (converted)) was over 100 µM and the GI50 (BT-549) was 74.1 µM. It also gave an LC50 (BT-549) of over 100 µM, a TGI (BT-549; read-out: Log TGI (converted)) of over 100 µM and a GI50 (SK-OV-3) of over 100 µM. The LC50 (SK-OV-3) was over 100 µM, the TGI (SK-OV-3; read-out: Log TGI (converted)) was over 100 µM and the GI50 (NCI-H226) was over 100 µM. It also gave a CC50 (NCI-H226; [5]) of over 100 µM, a TGI (NCI-H226; read-out: Log TGI (converted)) of over 100 µM and a GI50 (HCT-116) of over 100 µM. The CC50 (HCT-116; [5]) was over 100 µM, the TGI (HCT-116; read-out: Log TGI (converted)) was over 100 µM and the IC50 [4] was 2.7 µM. The GI50 (DU-145) was over 100 µM, the CC50 (DU-145; [5]) was over 100 µM and the TGI (DU-145; read-out: Log TGI (converted)) was over 100 µM. The GI50 (A549) was over 100 µM, the CC50 (A549; [5]) was over 100 µM and the TGI (A549; read-out: Log TGI (converted)) was over 100 µM. For the same molecule, the GI50 (M14) was over 100 µM, the LC50 (50% lethal concentration) (M14) was over 100 µM and the TGI (M14; read-out: Log TGI (converted)) was over 100 µM.
